Experimental data taken from ChEMBL document CHEMBL1151703, “Irreversible inhibition of dihydrodipicolinate synthase by 4-oxo-heptenedioic acid analogues” (Bioorg Med Chem, 2008).
pKi: −log10 of the molar value. Active and inactive are the calls of the source. No cut-off for these calls is given here.

What was measured:
[1] = biological target: T1, 4-hydroxy-tetrahydrodipicolinate synthase (Escherichia coli K-12, UniProt P0A6L2); assay: Inhibition of Escherichia coli DHDPS
T1 sequence (P0A6L2 whole entry): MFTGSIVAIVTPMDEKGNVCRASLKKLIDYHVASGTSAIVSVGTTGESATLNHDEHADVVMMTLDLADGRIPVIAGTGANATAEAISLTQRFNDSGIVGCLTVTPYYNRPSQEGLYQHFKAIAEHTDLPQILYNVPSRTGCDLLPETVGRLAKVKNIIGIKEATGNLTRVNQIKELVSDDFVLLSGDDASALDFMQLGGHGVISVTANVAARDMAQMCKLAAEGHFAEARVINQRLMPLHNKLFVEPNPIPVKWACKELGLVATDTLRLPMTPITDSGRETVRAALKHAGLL

[2] = biological target: T2, 4-hydroxy-tetrahydrodipicolinate synthase (Escherichia coli K-12) (UniProt P0A6L2); assay: Ratio of Kinact to Ki(app) for Escherichia coli recombinant DHDPS
T2 sequence (whole entry): T1 sequence (P0A6L2 whole entry)
In short: (§1)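 Recombinant E. coli DHDPS, purified, pre-incubated with inhibitor for various times before activity measurement in a coupled assay with E. coli DHDPR (modified coupled assay) at 30 °C; inhibitor range 0.1–250 mM across compounds. Each decay curve was fitted to give kobs; kobs versus [I] was fitted to give kinact and Ki(app); the second-order rate constant is kinact/Ki(app).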

[3] = biological target: T1, 4-hydroxy-tetrahydrodipicolinate synthase; assay: (§2) Inhibition of Escherichia coli recombinant DHDPS overexpressed with DHDPR assessed as residual activity by modified coupled assay; conditions: read-out: Ki(app); in short: as §1
[4] = biological target: T2, 4-hydroxy-tetrahydrodipicolinate synthase (Escherichia coli K-12); assay: as §2; conditions: TDE = time-dependent effect; in short: as §1
[5] = biological target: T2, 4-hydroxy-tetrahydrodipicolinate synthase (Escherichia coli K-12); assay: Inactivation of Escherichia coli recombinant DHDPS; in short: as §1
[6] = biological target: T3, 4-hydroxy-tetrahydrodipicolinate synthase (Bacillus subtilis (strain 168), UniProt Q04796); assay: Inhibition of Bacillus subtilis DHDPS
T3 sequence (Q04796 whole entry): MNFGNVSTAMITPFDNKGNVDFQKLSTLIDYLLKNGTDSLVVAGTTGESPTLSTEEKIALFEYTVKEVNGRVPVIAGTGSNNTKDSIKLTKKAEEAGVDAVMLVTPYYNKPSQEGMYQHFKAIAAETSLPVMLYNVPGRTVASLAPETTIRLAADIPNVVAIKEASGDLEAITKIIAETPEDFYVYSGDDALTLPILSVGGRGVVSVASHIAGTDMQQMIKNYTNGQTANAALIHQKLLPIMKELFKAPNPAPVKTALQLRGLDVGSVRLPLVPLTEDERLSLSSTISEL

[7] = biological target: T2, 4-hydroxy-tetrahydrodipicolinate synthase (Escherichia coli K-12); assay: Inhibition of Escherichia coli recombinant DHDPS overexpressed with DHDPR assessed as residual activity at 2 mM within 6 min by modified coupled assay; in short: as §1
[8] = Inhibition of succinyl co-transferase; conditions: read-out: Ki(app)

Structure (SMILES) | pKi [1] | Ratio [2] | pKi [3] | Activity [4] | Kinact [5] | other results
CCC(=O)C(=O)O | 3.08 | – | – | – | – | –
O=C(O)C(=O)CF | 3.66 | – | – | – | – | –
CCOC(=O)/C=C/C(=O)CCC(=O)OCC | – | 0.11 M⁻¹ s⁻¹ | 1.96 | tde | 1.2 ×10⁻³ /s | –
O=C(O)C(=O)CCCC(=O)C(=O)O | – | – | – | – | – | pKi [6]: 3.80
CCOC(=O)/C=C/C(=O)/C=C/C(=O)OCC | – | 5.9 M⁻¹ s⁻¹ | 2.31 | – | 29 ×10⁻³ /s | Activity [7]: Active
CCCC(=O)C(=O)O | 3.15 | – | – | – | – | –
O=C(O)/C=C/C(=O)CCC(=O)O | – | 0.12 M⁻¹ s⁻¹ | 1.49 | tde | 4.1 ×10⁻³ /s | –
O=CC(=O)O [GLYOXYLATE] | 4.80 | – | – | – | – | –
O=C(O)/C=C/C(=O)/C=C/C(=O)O | – | 1.2 M⁻¹ s⁻¹ | 2.79 | tde | 1.9 ×10⁻³ /s | pKi [8]: 3.28
